Screening data (PubChem BioAssay)
XBP1 UPR activ: adaptive UPR (XBP1) activation; CHO-XBP1 luciferase reporter, IRE1-XBP1 UPR activation, luminescence; percent of tunicamycin response, DMSO as zero; activation, % at 20 µM; actives 0.33% (n = 330,000); AID 463104;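 active = versus positive control, 20 µM dose yields 30% or more activation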;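 also: 100% = tunicamycin at 10 µg/mL and 0% = DMSO only wells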
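Material – CHO cell line with stable XBP1 luciferase reporter · Buffer or medium – F12 plus 10% FBS · Compound – single point, 20 µM final compound, 1% DMSO · Schedule – 16-18 h cell attachment at 37 °C, then 6 h compound exposure · Signal – Steady-Glo luminescence read · Benchmarks – high control tunicamycin 10 µg/mL final, low control DMSO vehicle only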
A1 inh: inhibitors of the anti-apoptotic protein A1, read as caspase activation. actives 0.066% (n = 330,000). MEF A1-2A-BIM cells, Caspase-Glo 3/7 luminescence, 3 h; percent of clofoctol response, vehicle zero. caspase activation, % (concentration not given with the values);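 active = over half of replicate activation scores above 10%, or exactly half above 10 with the replicate mean above 10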
CHOP inh: CHOP inhibition in unfolded protein response; CHO-K1 CHOP-promoter luciferase, tunicamycin-induced, 15-18 h; inhibition, % at 10 µM; actives 3.8% (n = 220,000);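 active = compounds that reduced the stress-induced luciferase reporter signal by more than about 70% of percent inhibition, limit read from the data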;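 also: 0% = tunicamycin plus vehicle and 100% = wells without tunicamycin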
UPR CHOP act: activators of apoptotic arm of unfolded protein response (CHOP) | CHO-CHOP luciferase reporter, UPR activation, luminescence; percent of tunicamycin response over DMSO baseline | activation, % at 10 µM | actives 0.34% (n = 330,000);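 active = at 10 µM dose, activation of 40% or more, normalized to positive control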;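 also: 100% = tunicamycin at 10 µg/mL and 0% = DMSO alone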
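Evaluation: % reporter activation, DMSO baseline versus tunicamycin full activation; System: CHO-CHOP luciferase reporter cell line; Input: 500 cells/well; Incubation: 6 h compound treatment, 37 °C; Measured by: Steady-Glo luciferase luminescence; Dosing: one dose, 10 µM in 0.5% DMSO; Buffer or medium: F12 medium, 10% FBS; Benchmarks: positive tunicamycin 10 µg/mL, negative DMSO alone.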
Starred values were filed as active, the others as inactive; ? = inconclusive; . = not tested or not shown. The entries come from a sample that favours hits as a whole.

SMILES	XBP1 UPR activ	A1 inh	CHOP inh	UPR CHOP act
CC(C)(C)c1ccc(C(=O)NCCC(=O)N2CCC3(CC2)NCCc2[nH]cnc23)cc1	-2.2	-0.4	.	0.0
CC(=O)Nc1nc(C)c(C(C)(C)C)s1	3.1	0.2	5.8	-0.2
O=C(OCc1cc2ccccc2[nH]c1=O)c1cccc([N+](=O)[O-])c1	-0.8	0.5	15.1	-0.7
CSc1nc(C)cc(SCC(=O)Nc2ccc(Cl)cc2Cl)n1	-1.9	0.1	87.0*	2.5
COc1ccc(NS(=O)(=O)c2ccc3c(c2)Cc2ccccc2-3)cn1	-4.3	1.2	95.0*	-2.7
CN(C(=O)CSc1nnnn1C)C1(C#N)CCCCC1	2.2	-0.4	.	0.1
O=C(OCCCN=C1NS(=O)(=O)c2ccccc21)c1ccccc1	-3.3	?	.	1.3
O=C(Nc1cccc(Cl)c1Cl)C1CC(=O)N(c2ccc(Br)cc2)C1 (stereo not drawn)	-2.2	1.5	77.7*	0.1
O=C(c1cccc(C(F)(F)F)c1)N1CCN(S(=O)(=O)c2ccc(Cl)s2)CC1	-3.8	-0.4	.	-0.3
O=C1CC(c2ccco2)CC(O)=C1C=Nc1ccc(Br)cc1 (stereo not drawn)	21.9	0.3	87.4*	23.7
N/C(CSc1nc(-c2ccccc2)c(-c2ccccc2)o1)=N\O	0.1	0.2	31.6	-0.9
Cc1ccc(-c2cc(-c3ccccc3Cl)[nH]n2)c(O)c1	1.8	-1.5	-23.1	3.3
O=[N+]([O-])c1ccccc1/C=C/C=N/n1c(-c2ccc(Cl)cc2)n[nH]c1=S	-0.4	-0.5	81.7*	-1.8
COCCNC(=O)c1cn(C)c2ccc(S(=O)(=O)N3CCCC3)cc2c1=O	-8.0	-0.7	.	0.0
CN(C)C(=O)/C(C#N)=C\c1cc(Br)c(Sc2ccc(Cl)cc2)o1	.	-2.2	79.7*	.
COc1cc(NC(=O)c2ccco2)ccc1NC(=O)C(C)C	2.2	0.5	80.0*	-2.0
O=C(Nc1ccc(N2CCCC2)cc1)c1cc2ccccc2o1	-2.6	-0.7	.	3.5
CC(=O)N1CCC(C(=O)c2ccc(Cl)cc2)CC1	-2.6	0.9	89.4*	-2.5
O=C(c1ccccc1)c1nn(-c2ccc(Cl)cc2)c(=O)cc1C(F)(F)F	2.3	-0.3	89.8*	8.0
S=c1[nH]nc(-c2ccncc2)n1/N=C/C(Cl)=C\c1ccccc1	3.5	-0.7	76.0*	2.4
Cn1c(=O)[nH]c(=O)c2[nH]c(CN3CCN(Cc4ccccc4)CC3)nc21	-1.5	0.1	6.2	2.7
O=C(N/C(=C/c1ccccc1Cl)C(=O)N1CCOCC1)c1ccccc1	2.5	-0.8	.	0.8
CC(O)CNc1nc2c(c(=O)n(Cc3ccc(Cl)cc3)c(=O)n2C)n1C (stereo not drawn)	-4.7	0.7	.	1.0
COc1ccc2c(-c3ccccc3)cc(=O)[nH]c2c1	6.0	2.3	28.5	0.8
CC(=O)c1ccc(N2CCN(c3ccc(C(F)(F)F)cn3)CC2)cc1	.	-0.1	83.3*	.
SMILES	XBP1 UPR activ	A1 inh	CHOP inh	UPR CHOP act
Cc1cccc(-c2nnc3sc(-c4ccccc4C)nn23)c1	2.5	-0.5	83.2*	1.9
O=C(c1ccc(Cl)cc1)C(Cn1cncn1)C(Sc1ccccc1)c1ccccc1 (stereo not drawn)	0.5	0.4	77.7*	0.7
c1ccc(C2CC(c3ccccc3)n3ncnc3N2)cc1 (stereo not drawn)	-1.2	-0.7	21.9	-1.0
COc1ccc(C(=O)c2sc3nc(-c4ccccc4)ccc3c2N)cc1	-2.8	-0.9	78.1*	0.2
COc1ccc(/C=N/N2CCN(c3ccc(Cl)cc3)CC2)cc1	2.1	-0.4	.	0.4
Cc1nnc(SCCn2c(N3CCC(Cc4ccccc4)CC3)nc3c2c(=O)[nH]c(=O)n3C)s1	-0.5	0.9	13.3	1.1
CCCCCCOC(=O)Sc1nc2ccccc2o1	-1.6	-1.4	95.1*	0.1
Cc1ccc(C(=O)OCC(=O)c2cc(C)n(CC3CCCO3)c2C)cc1 (stereo not drawn)	-2.2	-3.2	1.7	3.8
CCCN(CCC)S(=O)(=O)c1ccc(C(=O)Nc2nnc(CSC)o2)cc1	1.1	2.0	13.8	3.0
O=C(CN1CCC(C(=O)c2ccc3c(c2)OCCO3)CC1)NC1CCCC1	-1.7	0.1	54.5	1.2
Cc1ccccc1NC(=O)C(C)c1cccc(C(=O)c2ccccc2)c1 (stereo not drawn)	-1.9	0.6	-2.9	-0.1
COc1cccc(N(C(=O)c2snc(C(N)=O)c2N)C(C(=O)NCc2ccccc2)c2ccc(O)cc2)c1 (stereo not drawn)	0.8	-0.8	.	1.2
O=C(OCC(=O)N1CCCc2ccccc21)c1ccccc1[N+](=O)[O-]	0.2	0.7	.	5.6
CCc1ccc(/C=C2/SC(=S)N(CCCC(=O)Nc3ccccc3C(=O)O)C2=O)cc1	-5.0	0.9	.	-3.8
CC1=CC(C)(C)N(C(=O)C(C)N2C(=O)c3ccccc3C2=O)c2c(C)cc(C)cc21 (stereo not drawn)	.	.	104.6*	.
O=c1[nH]c(Cn2nnc(-c3ccccc3)n2)nc2scc(-c3ccccc3)c12	-2.5	-1.6	89.2*	-0.3
CCSc1n[nH]c2nc3c(c(=O)n12)C1(CCCC1)Cc1ccccc1-3	-4.0	0.0	87.9*	-2.3
Clc1ccc(CN2CCCCCCC2)cc1Cl	-3.3	0.2	79.1*	-2.0
O=C1NN=C(c2ccc(Br)cc2)CC1c1ccc(Cl)cc1 (stereo not drawn)	-0.1	0.1	91.2*	0.6
CCc1ccc(C(=O)Cn2ncc(Cl)c(Cl)c2=O)cc1	0.4	1.1	2.8	37.1
O=C(/C=C/c1ccccc1)NC(=S)Nc1ccc2c3c(cccc13)CC2	-5.5	-0.3	75.1*	-2.1
C=CCc1cc(C=O)cc(OC)c1OCc1c(Cl)cccc1Cl	-0.7	1.1	73.0*	1.8
COC(=O)C1=C(C)N=C2SC(C#N)=C(N)N2C1c1ccc(OCc2ccccc2)cc1 (stereo not drawn)	2.8	0.5	88.5*	0.8
CCCn1c(SCC(=O)NCc2cccs2)nc2c1c(=O)n(C)c(=O)n2C	2.4	-0.3	-22.1	-1.2
CCC(C)n1c(SCc2ccc([N+](=O)[O-])cc2)nc2ccsc2c1=O (stereo not drawn)	1.5	0.6	73.7*	1.8
Cc1ccccc1OCC(=O)N/N=C/c1cc2ccccc2nc1Cl	2.4	0.1	31.6	-0.2
CCN(CCNC(=O)C1CCCN(Cc2nc(-c3ccc(OC)cc3)oc2C)C1)c1ccccc1 (stereo not drawn)	3.7	0.3	49.7	0.3
O=C(NC1CCCCC1)C(c1ccc(F)cc1)N(Cc1ccco1)C(=O)Cn1nnc2ccccc21 (stereo not drawn)	0.4	-0.1	74.0*	0.3
